In BindingDB's records for doi:10.1021/acsmedchemlett.0c00095 (Gilead Sciences, 2020):

Target: Phosphatidylinositol 3-kinase regulatory subunit alpha/4,5-bisphosphate 3-kinase catalytic subunit beta isoform (Homo sapiens, UniProt P27986+P42338)
Experiment: Inhibition of recombinant human full-length N-terminal His6-tagged p110beta/human recombinant full-length untagged p85alpha expressed in baculovirus infected Sf21 insect cells using PIP2 as substrate after 30 mins in presence of ATP at 2xKm concentration by TR-FRET assay
Procedure, shortened: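 Class I PI3K isoforms assayed in vitro for kinase inhibition with ATP at 2Km steady-state concentration; IC50 values averaged over at least 2 determinations.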

Chain of Phosphatidylinositol 3-kinase regulatory subunit alpha/4,5-bisphosphate 3-kinase catalytic subunit beta isoform (P27986 whole entry, canonical isoform): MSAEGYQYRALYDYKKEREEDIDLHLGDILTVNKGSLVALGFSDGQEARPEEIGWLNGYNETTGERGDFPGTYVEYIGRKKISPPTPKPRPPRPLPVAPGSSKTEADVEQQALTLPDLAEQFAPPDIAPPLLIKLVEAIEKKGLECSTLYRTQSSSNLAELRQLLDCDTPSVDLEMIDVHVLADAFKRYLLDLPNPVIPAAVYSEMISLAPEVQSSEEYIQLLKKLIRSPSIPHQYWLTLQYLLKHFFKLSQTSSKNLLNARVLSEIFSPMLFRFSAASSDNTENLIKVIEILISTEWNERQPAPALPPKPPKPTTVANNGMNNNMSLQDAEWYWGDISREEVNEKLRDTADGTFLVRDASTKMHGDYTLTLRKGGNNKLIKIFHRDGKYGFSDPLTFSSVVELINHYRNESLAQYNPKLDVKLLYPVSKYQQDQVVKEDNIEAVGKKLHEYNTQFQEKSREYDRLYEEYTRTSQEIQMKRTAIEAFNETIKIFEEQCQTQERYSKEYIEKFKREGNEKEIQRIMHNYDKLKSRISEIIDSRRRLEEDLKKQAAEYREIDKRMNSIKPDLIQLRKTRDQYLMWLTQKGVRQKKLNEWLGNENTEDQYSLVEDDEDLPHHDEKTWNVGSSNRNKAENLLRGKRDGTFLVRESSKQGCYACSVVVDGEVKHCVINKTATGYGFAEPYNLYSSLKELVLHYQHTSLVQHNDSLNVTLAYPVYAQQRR
Chain of Phosphatidylinositol 3-kinase regulatory subunit alpha/4,5-bisphosphate 3-kinase catalytic subunit beta isoform (P42338 whole entry, canonical isoform): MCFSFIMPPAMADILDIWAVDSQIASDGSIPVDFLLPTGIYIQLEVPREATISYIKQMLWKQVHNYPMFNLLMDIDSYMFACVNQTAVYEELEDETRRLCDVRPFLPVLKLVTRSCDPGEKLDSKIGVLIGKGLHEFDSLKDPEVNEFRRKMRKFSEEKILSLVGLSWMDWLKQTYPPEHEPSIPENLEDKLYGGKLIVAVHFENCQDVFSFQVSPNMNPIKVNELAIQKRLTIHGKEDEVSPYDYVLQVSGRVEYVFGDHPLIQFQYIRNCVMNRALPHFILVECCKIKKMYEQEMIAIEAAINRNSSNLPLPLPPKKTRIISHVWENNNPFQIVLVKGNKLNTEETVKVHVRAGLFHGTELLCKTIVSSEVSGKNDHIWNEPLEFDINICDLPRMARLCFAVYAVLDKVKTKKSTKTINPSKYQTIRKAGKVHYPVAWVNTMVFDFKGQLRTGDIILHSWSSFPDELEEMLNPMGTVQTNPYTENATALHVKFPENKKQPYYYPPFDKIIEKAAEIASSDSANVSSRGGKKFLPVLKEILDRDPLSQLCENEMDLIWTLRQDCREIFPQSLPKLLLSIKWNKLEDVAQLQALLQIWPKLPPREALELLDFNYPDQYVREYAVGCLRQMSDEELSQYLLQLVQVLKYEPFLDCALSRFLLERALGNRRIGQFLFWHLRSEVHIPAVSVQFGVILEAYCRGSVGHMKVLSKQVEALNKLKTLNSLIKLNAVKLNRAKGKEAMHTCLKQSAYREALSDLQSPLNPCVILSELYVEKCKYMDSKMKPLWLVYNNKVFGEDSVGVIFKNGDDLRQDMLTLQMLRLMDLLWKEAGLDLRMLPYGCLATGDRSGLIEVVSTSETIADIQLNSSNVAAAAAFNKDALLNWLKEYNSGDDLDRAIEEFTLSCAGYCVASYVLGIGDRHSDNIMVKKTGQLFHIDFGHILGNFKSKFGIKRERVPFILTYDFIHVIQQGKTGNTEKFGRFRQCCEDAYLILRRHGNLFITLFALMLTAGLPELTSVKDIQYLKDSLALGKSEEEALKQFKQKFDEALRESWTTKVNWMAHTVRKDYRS

Structure (SMILES) | IC50
Cc1cc(-c2cc(-c3nnc[nH]3)c3nc(C)n(-c4ccnc5c(F)ccc(F)c45)c3c2)ncn1 [US10227350, Compound 155] | 62 nM
Cc1nc2c(-c3nnc[nH]3)cc(-c3ccnc(C(F)F)c3)cc2n1-c1ccnc2c(F)ccc(F)c12 [US10227350, Compound 43] | 30 nM
Cc1nccc(-c2cc(-c3nnc[nH]3)c3nc(C)n(-c4ccnc5c(F)ccc(F)c45)c3c2)n1 [US10227350, Compound 156] | 12 nM
Cc1nc2c(-c3nnc[nH]3)cc(-c3ccnc(Cl)c3)cc2n1-c1ccnc2c(F)ccc(F)c12 [US10227350, Compound 158] | 7 nM
CNc1nccc(-c2cc(-c3nnc[nH]3)c3nc(C)n(-c4ccnc5c(F)ccc(F)c45)c3c2)c1F [US10227350, Compound 77] | 1400 nM
Cc1nc2c(-c3nnc[nH]3)cc(-c3c(F)cnc(N)c3F)cc2n1-c1ccnc2c(F)ccc(F)c12 [US10227350, Compound 100] | 321 nM
Cc1nc2c(-c3nnc[nH]3)cc(-c3ccnc(N)c3)cc2n1-c1ccnc2c(F)ccc(F)c12 [US10227350, Compound 104] | 10 nM
Cc1nc2c(-c3nnc[nH]3)cc(-c3ccncc3)cc2n1-c1ccnc2c(F)ccc(F)c12 [US10227350, Compound 140] | 6 nM
Clc1cccc2c(-n3cnc4c(-c5nnc[nH]5)cc(-c5ccncc5)cc43)ccnc12 | 5 nM
Clc1cccc2c(-n3cnc4c(-c5nnc[nH]5)cc(N5CCOCC5)cc43)ccnc12 [US10214519, Example 111] | 3 nM
Cc1nc2c(-c3nnc[nH]3)cc(-c3ccnc(C#N)c3)cc2n1-c1ccnc2c(F)ccc(F)c12 [US10227350, Compound 113] | 4 nM
Cc1nc2c(-c3nnc[nH]3)cc(-c3cc(N)ncc3F)cc2n1-c1ccnc2c(F)ccc(F)c12 [US10227350, Compound 76] | 50 nM
Cc1nc2c(-c3nnc[nH]3)cc(-c3ccnc(N)c3Cl)cc2n1-c1ccnc2c(F)ccc(F)c12 [US10227350, Compound 91] | 19 nM
Cc1cc(-c2cc(-c3nnc[nH]3)c3nc(C)n(-c4ccnc5c(F)ccc(F)c45)c3c2)cc(N)n1 [US10227350, Compound 90] | 341 nM
